Source: PubChem BioAssay AID651576 (The Scripps Research Institute Molecular Screening Center, 2012)
Calls of active or inactive are those of the source.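 The calls were made as follows: active = inhibition of at least 50%, averaged over three replicate wells; inactive = inhibition below 50%.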

Tested on: HCV core protein (core106) dimerization, Hepatitis C virus
Test: HCV core106 dimerization inhibitors, late-stage follow-up, biochemical, AlphaScreen luminescence, single dose 15 µM, powder samples (AID 651576)
Settings: AlphaScreen GST/Flag-core106 dimerization, at 15 µM, active compounds read high
Procedure, shortened: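 Material: HCV core106 dimerization between GST-tagged and Flag-tagged core106 proteins / Amount: each tagged core106 protein at 150 nM / Buffer or medium: HEPES pH 7.5 with DTT and CHAPS / Incubation: protein preincubation 1 h at room temperature, 1 h per bead step / Detection: AlphaScreen luminescence / Controls: protein-only wells as 0% inhibition reference / Repeats: triplicate wells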

Row | inhibition | SMILES
1 | 60% | Cc1ccc(Cc2c(C)nc3nc(SCC(=O)NCCN4CCOCC4)nn3c2C)cc1
2 | < 50% (inactive) | C#CCN1CCN(CCNC(=O)CSc2nc3nc(C)c(Cc4ccc(C)cc4)c(C)n3n2)CC1
3 | 85% | Cc1ccc(Cc2c(CCc3ccccc3)nc3nc(SC(Cc4ccccc4)C(=O)NCCN4CCOCC4)nn3c2C)cc1 (centres undefined)
4 | 56% | Cc1ccc(Cc2c(C)nc3nc(SCC(=O)NCCN4CCCCC4)nn3c2C)cc1
